Measurements from the RNAGym collection of RNA variant scans (doi:10.1002/anie.201605470).

B1: Osa-1-4 twister ribozyme (parent)
chain: CCGCCUAACACUGCCAAUGCCGGUCCCAAGCCCGGAUAAAAGUGGAGGGGGCGG

Variants of: B1
Test: self-cleavage, relative activity (ratio to wild type); higher = more cleavage; co-transcriptional
How it was run: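 A DNA template for a 54-nucleotide Oryza sativa twister ribozyme was synthesised with 97 % wild-type base and 1 % of each other base at the 48 positions downstream of the cleavage site. It was transcribed in vitro for 2 h at 37 °C, allowing co-transcriptional self-cleavage, then reverse-transcribed with a template-switching oligonucleotide, PCR-amplified and deep-sequenced. Cleavage status was scored from reads with or without upstream sequence. Relative activity is fraction cleaved normalised to wild type.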
In the case of CCGCCUAACACUGCCAAUGCUGGUCCCAAGCCCGGAUAAAAGUGGUGGGGGCGG, the self-cleavage is reported as 0.06. CCGCCUAACACUGCCAAUGCAGGUCCCAAGCCCGGAUAAAAGUGGUGGGGGCGG showed a self-cleavage of 0.07. Work on CCGCCUAACACUGCCAAUGCGGGUCCCAAGCCCGGAUAAAAGUGGUGGGGGCGG yielded a self-cleavage of 0.02. In the case of CCGCCUAACACUGCCAAUGCCGGUCCCAAGCCCGCAUAAAAGUGGUGGGGGCGG, the self-cleavage is reported as 0.05. Work on CCGCCUAACACUGCCAAUGCCGGUCCCAAGCCCGUAUAAAAGUGGUGGGGGCGG yielded a self-cleavage of 0.09. CCGCCUAACACUGCCAAUGCCGGUCCCAAGCCCGAAUAAAAGUGGUGGGGGCGG gave a self-cleavage of 0.07. Variant CCGCCUAACACUGCGAAUGCCGGUCCCAAGCCCGGAUAAAAGUGGUGGGGGCGG has a self-cleavage of 0.08. With CCGCCUAACACUGCUAAUGCCGGUCCCAAGCCCGGAUAAAAGUGGUGGGGGCGG the self-cleavage was 0.06. For CCGCCUAACACUGCAAAUGCCGGUCCCAAGCCCGGAUAAAAGUGGUGGGGGCGG, the self-cleavage was 0.05. CCGCCUAACACUGCCAAGGCCGGUCCCAAGCCCGGAUAAAAGUGGUGGGGGCGG gave a self-cleavage of 0.09. With CCGCCUAACACUGCCAACGCCGGUCCCAAGCCCGGAUAAAAGUGGUGGGGGCGG the self-cleavage was 0.08. In the case of CCGCCUAACACUGCCAAAGCCGGUCCCAAGCCCGGAUAAAAGUGGUGGGGGCGG, the self-cleavage is reported as 0.05. Variant CCGCCUAACACUGCCAAUGCCGGUCCCAAGCCCGGAUAAAAGUGGAAGGGGCGG has a self-cleavage of 0.51. For CCGCCUAACACUGCCAAUGCCCGUCCCAAGCCCGGAUAAAAGUGGUGGGGGCGG, the self-cleavage was 0.03. With CCGCCUAACACUGCCAAUGCCUGUCCCAAGCCCGGAUAAAAGUGGUGGGGGCGG the self-cleavage was 0.06. CCGCCUAACACUGCCAAUGCCAGUCCCAAGCCCGGAUAAAAGUGGUGGGGGCGG gave a self-cleavage of 0.09. With CCGCCUAACACUGCCAAUGCCGGUCACAAGCCCGGAUAAAAGUGGUGGGGGCGG the self-cleavage was 0.02. With CCGCCUAACACUGCCAAUGCCGGUCUCAAGCCCGGAUAAAAGUGGUGGGGGCGG the self-cleavage was 0.06. Work on CCGCCUAACACUGCCAAUGCCGGUCGCAAGCCCGGAUAAAAGUGGUGGGGGCGG yielded a self-cleavage of 0.03. For CCGCCUAACACUGCCAAUGCCGGUCCCAAUCCCGGAUAAAAGUGGUGGGGGCGG, the self-cleavage was 0.02. Work on CCGCCUAACACUGCCAAUGCCGGUCCCAACCCCGGAUAAAAGUGGUGGGGGCGG yielded a self-cleavage of 0.01. CCGCCUAACACUGCCAAUGCCGGUCCCAAACCCGGAUAAAAGUGGUGGGGGCGG gave a self-cleavage of 0.02. Work on CCGCCUAACACCGCCAAUGCCGGUCCCAAGCCCGGAUAAAAGUGGUGGGGGCGG yielded a self-cleavage of 0.06. CCGCCUAACACAGCCAAUGCCGGUCCCAAGCCCGGAUAAAAGUGGUGGGGGCGG gave a self-cleavage of 0.07. CCGCCUAACACGGCCAAUGCCGGUCCCAAGCCCGGAUAAAAGUGGUGGGGGCGG showed a self-cleavage of 0.07. In the case of CCGCCUAACACUGCCAAUGCCGGUCCUAAGCCCGGAUAAAAGUGGUGGGGGCGG, the self-cleavage is reported as 0.06. Work on CCGCCUAACACUGCCAAUGCCGGUCCGAAGCCCGGAUAAAAGUGGUGGGGGCGG yielded a self-cleavage of 0.03. In the case of CCGCCUAACACUGCCAAUGCCGGUCCAAAGCCCGGAUAAAAGUGGUGGGGGCGG, the self-cleavage is reported as 0.04. With CCGCCUAACACUGCCAAUGCCGAUCCCAAGCCCGGAUAAAAGUGGUGGGGGCGG the self-cleavage was 0.06. With CCGCCUAACACUGCCAAUGCCGUUCCCAAGCCCGGAUAAAAGUGGUGGGGGCGG the self-cleavage was 0.03. With CCGCCUAACACUGCCAAUGCCGCUCCCAAGCCCGGAUAAAAGUGGUGGGGGCGG the self-cleavage was 0.02. With CCGCCUAACACUGCCAAUGUCGGUCCCAAGCCCGGAUAAAAGUGGUGGGGGCGG the self-cleavage was 0.1. In the case of CCGCCUAACACUGCCAAUGGCGGUCCCAAGCCCGGAUAAAAGUGGUGGGGGCGG, the self-cleavage is reported as 0.05. Work on CCGCCUAACACUGCCAAUGACGGUCCCAAGCCCGGAUAAAAGUGGUGGGGGCGG yielded a self-cleavage of 0.06. CCGCCUAACACUGCCAAUGCCGGUCCCAAGCCGGGAUAAAAGUGGUGGGGGCGG showed a self-cleavage of 0.03. Variant CCGCCUAACACUGCCAAUGCCGGUCCCAAGCCAGGAUAAAAGUGGUGGGGGCGG has a self-cleavage of 0.05. Work on CCGCCUAACACUGCCAAUGCCGGUCCCAAGCCUGGAUAAAAGUGGUGGGGGCGG yielded a self-cleavage of 0.06. For CCGCCUAACACUGCCAAUACCGGUCCCAAGCCCGGAUAAAAGUGGUGGGGGCGG, the self-cleavage was 0.06. With CCGCCUAACACUGCCAAUUCCGGUCCCAAGCCCGGAUAAAAGUGGUGGGGGCGG the self-cleavage was 0.04. Variant CCGCCUAACACUGCCAAUCCCGGUCCCAAGCCCGGAUAAAAGUGGUGGGGGCGG has a self-cleavage of 0.03. Variant CCGCCUAACACUGCCAAUGCCGGUCCCAAGCCCGGAUAAAAGUGGUGGGGCCGG has a self-cleavage of 0.05. With CCGCCUAACACUGCCAAUGCCGGUCCCAAGCCCGGAUAAAAGUGGUGGGGACGG the self-cleavage was 0.09. CCGCCUAACACUGCCAAUGCCGGUCCCAAGCCCGGAUAAAAGUGGUGGGGUCGG showed a self-cleavage of 0.06. CCGCCUAACACUGCCAAUGCCGGUCCCAAGCCCGGAUAAAAGUGGUCGGGGCGG gave a self-cleavage of 0.04. With CCGCCUAACACUGCCAAUGCCGGUCCCAAGCCCGGAUAAAAGUGGUAGGGGCGG the self-cleavage was 0.06. With CCGCCUAACACUGCCAAUGCCGGUCCCAAGCCCGGAUAAAAGUGGUUGGGGCGG the self-cleavage was 0.05. Work on CCGCCUAACACUGCCAAUGCCGGUCCCAAGCCCGGAUAAAAGAGGUGGGGGCGG yielded a self-cleavage of 0.08. Work on CCGCCUAACACUGCCAAUGCCGGUCCCAAGCCCGGAUAAAAGCGGUGGGGGCGG yielded a self-cleavage of 0.06.
